ChEMBL document CHEMBL1139206, “Evaluation of nitrate-substituted pseudocholine esters of aspirin as potential nitro-aspirins” (Bioorg Med Chem Lett, 2007)

How the values were obtained:
[1] = species: Homo sapiens; experiment: Stability in human plasma assessed as hydrolysis half life
[2] = tested on: Plasma; experiment: Stability in human plasma assessed as aspirin production at pH 7.4; format: ADME, cell-free
Summary of the method: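 Test ester incubated in dilute (10%) buffered human plasma, pH 7.4, 37 °C. Products (parent ester, deacetylated salicylate ester, aspirin, salicylic acid) were followed over time by RP-HPLC with PDA detection; salicylate esters read at 296 nm. Disappearance fitted to pseudo-first-order kinetics, half-life = 0.693/k_obs. Aspirin yield expressed on a molar basis.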

| Structure (SMILES) | half-life [1] [min] | Activity [2] [%] |
| --- | --- | --- |
| CC(=O)Oc1ccccc1C(=O)OCCO[N+](=O)[O-] | 1.6 | < 0.5 |
| CCCN(CCOC(=O)c1ccccc1OC(C)=O)CCO[N+](=O)[O-] | 0.65 | 9.2 |
| CC(=O)Oc1ccccc1C(=O)OCCCO[N+](=O)[O-] | 2.23 | < 0.5 |
| CC(=O)Oc1ccccc1C(=O)OCC(=O)N(C)CCO[N+](=O)[O-] | 1.17 | < 0.5 |
| CC(=O)Oc1ccccc1C(=O)OCCN(CCO[N+](=O)[O-])CCO[N+](=O)[O-] | 1.12 | < 0.5 |
| CC(=O)Oc1ccccc1C(=O)OC(C)CO[N+](=O)[O-] (configuration not stated) | 1.47 | < 0.5 |
| CC(=O)Oc1ccccc1C(=O)OCCN(C)CCO[N+](=O)[O-] | 0.35 | < 0.5 |
| CCCN(CCO[N+](=O)[O-])C(=O)COC(=O)c1ccccc1OC(C)=O | 1.15 | < 0.5 |
| CCN(CCOC(=O)c1ccccc1OC(C)=O)CCO[N+](=O)[O-] | 1.05 | < 0.5 |
| CCN(CCO[N+](=O)[O-])C(=O)COC(=O)c1ccccc1OC(C)=O | 1.03 | < 0.5 |
| CC(=O)Oc1ccccc1C(=O)OCC(=O)N(CCO[N+](=O)[O-])CC[N+](=O)[O-] | 6.12 | < 0.5 |
